Experimental data taken from ChEMBL document CHEMBL4680186, “New azole antifungals with a fused triazinone scaffold” (Eur J Med Chem, 2020).
Calls of active or inactive are those of the source. The rule behind the calls is not given here.

Tests used:
[1] = tested on: Candida albicans; assay: Inhibition of sterol biosynthesis in Candida albicans CAAL93 assessed as 14alpha-methylfecosterol level at 10 ng/ml after 18 hrs by GC-MS analysis relative to control; assay type: functional; set-up: scale not given: the % may be the effect or the level left
In short: (§1)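 C. albicans CAAL93 blastospores were grown 18 h at 35 °C with stirring in 50 mL Sabouraud broth, with drug added before incubation. Cells were pelleted and saponified in ethanolic KOH at 80 °C for 60 min, and sterols extracted with hexane. Analysis by GC-MS (EI 70 eV, splitless injection at 250 °C, helium carrier); sterols identified by fragmentation pattern.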

[2] = tested on: Candida albicans; assay: Inhibition of sterol biosynthesis in Candida albicans CAAL93 assessed as lanosterol level at 1 ng/ml after 18 hrs by GC-MS analysis (reference value: 1.6%); assay type: functional; set-up: scale not given: the % may be the effect or the level left
[3] = tested on: Candida albicans; assay: Inhibition of sterol biosynthesis in Candida albicans CAAL93 assessed as other sterols level at 10 ng/ml after 18 hrs by GC-MS analysis (Rvb < 1%); assay type: functional; set-up: scale not given: the % may be the effect or the level left; in short: as §1
[4] = tested on: Candida albicans; assay: Inhibition of ergosterol biosynthesis in Candida albicans CAAL93 after 18 hrs by GC-MS analysis; assay type: functional; settings: dose 1-10 ng/ml
[5] = tested on: Candida albicans; assay: Inhibition of sterol biosynthesis in Candida albicans CAAL93 assessed as ergosterol level at 1 ng/ml after 18 hrs by GC-MS analysis (reference value: 89.7%); assay type: functional; set-up: scale not given: the % may be the effect or the level left
[6] = tested on: Candida albicans; assay: Inhibition of sterol biosynthesis in Candida albicans CAAL93 assessed as episterol level at 1 ng/ml after 18 hrs by GC-MS analysis (reference value: 2%); assay type: functional; set-up: scale not given: the % may be the effect or the level left
[7] = Toxicity in CRL:WI rat assessed as behavioral changes at 300 mg/kg, po up to 14 days; assay type: organism-based; settings: in vivo, 336 h, time <=14 day
In short: (§2)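 Acute oral toxicity in rats: single gavage dose of 300 mg/kg bw (two groups). Behaviour, body weight change, toxicity signs and mortality were recorded at 30 min, 1, 2, 4 and 6 h after dosing, then daily for 14 days.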

[8] = tested on: Candida albicans; assay: Antifungal activity against Candida albicans DSY292 harboring Erg1l G464S/R467K/Y132 infected in Swiss mouse assessed as reduction in kidney fungal burden at 10 mg/kg, po after 14 days; assay type: functional, organism-based; settings: time 14.0 day
[9] = tested on: Scedosporium apiospermum; assay: Antifungal activity against Scedosporium apiospermum SCAP1 assessed as reduction in microbial growth […] by broth microdilution method; assay type: functional
[10] = tested on: Candida albicans; assay: Antifungal activity against Candida albicans DSY292 harboring Erg1l G464S/R467K/Y132 mutant infected in Swiss mouse assessed as survival at 15 mg/kg, po after 10 days; assay type: functional, organism-based; settings: time 10.0 day
In short: (§3)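 Swiss mice (~25 g) immunosuppressed with prednisolone 30 mg/kg s.c. one day before challenge; day 0 i.v. infection with C. albicans blastoconidia (5.10⁶ yeast/mL, 100 µL). Oral dosing 1 h post-infection, once daily for 5 days, 10 mg/kg (CAAL93) or 15 mg/kg (DSY292), vehicle 40% DMSO/25% Tween80/35% olive oil. Mice given 50% grapefruit juice ad libitum. Survival followed 14 days (log-rank Mantel-Cox).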

[11] = tested on: Candida albicans; assay: Inhibition of sterol biosynthesis in Candida albicans CAAL93 assessed as eburicol level at 1 ng/ml after 18 hrs by GC-MS analysis relative to control; assay type: functional; set-up: scale not given: the % may be the effect or the level left
[12] = tested on: Fusarium sp.; assay: Antifungal activity against Fusarium sp. assessed as reduction in microbial growth […] by broth microdilution method; assay type: functional
[13] = tested on: Rhizopus arrhizus; assay: Antifungal activity against Rhizopus oryzae RHPOR2 assessed as reduction in microbial growth after 24 hrs by broth microdilution method; assay type: functional
In short: (§4)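 CLSI M38 broth microdilution in RPMI 1640 buffered to pH 7.0 with MOPS. Drugs were diluted in DMSO then medium; final range 0.032-16 mg/L. Conidia or sporangiospores came from 7-day potato dextrose agar cultures; diluted (2×) inocula were 0.9×10^4–4.7×10^4 CFU/mL. Incubation at 35 °C, read at 48 h except Zygomycetes at 24 h. MIC read visually as lowest concentration preventing 100% growth; duplicate.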

[14] = tested on: Candida albicans; assay: Inhibition of ergosterol biosynthesis in Candida albicans CAAL93 at 10 ng/ml after 18 hrs by GC-MS analysis relative to control; assay type: functional
[15] = tested on: Pichia kudriavzevii (Candida krusei); assay: Antifungal activity against fluconazole-resistant Candida krusei CAKR7 assessed as reduction in microbial growth after 24 hrs by resazurin staining based spectrofluorometric method; settings: CAKR7, 24 h
[16] = tested on: Candida albicans; assay: Inhibition of sterol biosynthesis in Candida albicans CAAL93 assessed as ergostadienol level at 1 ng/ml after 18 hrs by GC-MS analysis (reference value: 1.6%); assay type: functional; set-up: scale not given: the % may be the effect or the level left
[17] = tested on: Candida albicans; assay: Inhibition of sterol biosynthesis in Candida albicans CAAL93 assessed as other sterols level at 1 ng/ml after 18 hrs by GC-MS analysis (Rvb < 1%); assay type: functional; set-up: scale not given: the % may be the effect or the level left
[18] = tested on: Candida albicans; assay: Inhibition of sterol biosynthesis in Candida albicans CAAL93 assessed as fecosterol level at 1 ng/ml after 18 hrs by GC-MS analysis relative to control; assay type: functional; set-up: scale not given: the % may be the effect or the level left
[19] = Toxicity in CRL:WI rat assessed as mortality at 300 mg/kg, po up to 14 days; assay type: organism-based; settings: in vivo, 336 h, time <=14 day; in short: as §2
[20] = tested on: Candida albicans; assay: Inhibition of ergosterol biosynthesis in Candida albicans CAAL93 at 1 ng/ml after 18 hrs by GC-MS analysis relative to control; assay type: functional
[21] = tested on: Mucor circinelloides; assay: Antifungal activity against Mucor circinelloides MURI1 assessed as reduction in microbial growth after 24 hrs by broth microdilution method; assay type: functional; in short: as §4
[22] = tested on: Candida albicans; assay: Inhibition of sterol biosynthesis in Candida albicans CAAL93 assessed as ergostadienol level at 10 ng/ml after 18 hrs by GC-MS analysis (reference value: 1.6%); assay type: functional; set-up: scale not given: the % may be the effect or the level left; in short: as §1
[23] = tested on: Candida albicans; assay: Antifungal activity against Candida albicans CAAL93 infected in Swiss mouse assessed as survival at 10 mg/kg, po after 14 days relative to control; assay type: functional; settings: 336 h, time 14 day; in short: as §3
[24] = tested on: Rhizopus arrhizus; assay: Antifungal activity against Rhizopus oryzae RHPOR1 assessed as reduction in microbial growth after 24 hrs by broth microdilution method; assay type: functional; in short: as §4
[25] = tested on: Candida albicans; assay: Inhibition of sterol biosynthesis in Candida albicans CAAL93 assessed as zymosterol level at 1 ng/ml after 18 hrs by GC-MS analysis (reference value: 1.6%); assay type: functional; set-up: scale not given: the % may be the effect or the level left
[26] = Toxicity in CRL:WI rat assessed as weight gain at 300 mg/kg, po up to 14 days; assay type: organism-based; settings: in vivo, 336 h, time <=14 day; in short: as §2
[27] = Toxicity in CRL:WI rat assessed as hunched back at 300 mg/kg, po up to 14 days; assay type: organism-based; settings: in vivo, 336 h, time <=14 day; in short: as §2
[28] = tested on: Pichia kudriavzevii (Candida krusei); assay: Antifungal activity against fluconazole-resistant Candida krusei CAKR8 assessed as reduction in microbial growth after 24 hrs by resazurin staining based spectrofluorometric method; settings: CAKR8, 24 h
[29] = tested on: Candida albicans; assay: Inhibition of sterol biosynthesis in Candida albicans CAAL93 assessed as ergosterol level at 10 ng/ml after 18 hrs by GC-MS analysis (reference value: 89.7%); assay type: functional; set-up: scale not given: the % may be the effect or the level left; in short: as §1
[30] = tested on: Candida albicans; assay: Inhibition of sterol biosynthesis in Candida albicans CAAL93 assessed as eburicol level at 10 ng/ml after 18 hrs by GC-MS analysis relative to control; assay type: functional; set-up: scale not given: the % may be the effect or the level left; in short: as §1
[31] = tested on: Candida albicans; assay: Antifungal activity against Candida albicans CAAL93 infected in Swiss mouse assessed as reduction in kidney fungal burden at 10 mg/kg, po after 14 days; assay type: functional, organism-based; settings: time 14.0 day
[32] = tested on: Candida albicans; assay: Inhibition of sterol biosynthesis in Candida albicans CAAL93 assessed as lanosterol level at 10 ng/ml after 18 hrs by GC-MS analysis (reference value: 1.6%); assay type: functional; set-up: scale not given: the % may be the effect or the level left; in short: as §1

Q: For `COc1ccc(-c2cc3cnn([C@H](C)[C@](O)(Cn4cncn4)c4ccc(F)cc4F)c(=O)n3c2)cc1`, which Activity [1] is on record?
A: 3.6%

Q: And the Activity [2]?
A: 7.7%

Q: And the Activity [3]?
A: 5%

Q: And the inhibition [4]?
A: Dose-dependent effect

Q: What about the Activity [5] of the same compound?
A: 61%

Q: What about the Activity [6] of the same compound?
A: 11%

Q: And the Activity [7]?
A: Toxic

Q: And the Activity [8]?
A: Active

Q: What about the MIC [9] of the same compound?
A: 3 µg/mL

Q: And the Survival [10]?
A: Active

Q: What about the Activity [11] of the same compound?
A: 1.8%

Q: What about the MIC [12] of the same compound?
A: > 16 µg/mL

Q: And the MIC [13]?
A: 0.094 µg/mL

Q: What about the inhibition [14] of the same compound?
A: 53%

Q: And the MIC [15]?
A: 0.062 µg/mL

Q: What about the Activity [16] of the same compound?
A: 3.7%

Q: What about the Activity [17] of the same compound?
A: 8.3%

Q: And the Activity [18]?
A: 3.2%

Q: What about the Activity [19] of the same compound?
A: Non-Toxic

Q: And the inhibition [20]?
A: 32%

Q: And the MIC [21]?
A: 0.19 µg/mL

Q: What about the Activity [22] of the same compound?
A: 1.1%

Q: And the survival at 10 mg/kg [23]?
A: 100%

Q: What about the MIC [24] of the same compound?
A: 0.0625 µg/mL

Q: What about the Activity [25] of the same compound?
A: 3.3%

Q: What about the Activity [26] of the same compound?
A: Non-Toxic

Q: What about the Activity [27] of the same compound?
A: Toxic

Q: And the MIC [28]?
A: 0.081 µg/mL

Q: What about the Activity [29] of the same compound?
A: 42%

Q: And the Activity [30]?
A: 23.1%

Q: And the Activity [31]?
A: Active

Q: And the Activity [32]?
A: 25.2%
